Experimental data published in the RNAGym collection of RNA variant scans (doi:10.1126/science.aae0568).
This sample holds only a part of the variants without activity.

B1: tRNA (parent)
chain: GUUCCGUUGGCGUAAUGGUAACGCGUCUCCCUCCUAAGGAGAAGACUGCGGGUUCGAGUCCCGUACGGAACG

Variants of: B1
Experiment: yeast fitness relative to wild type (ratio to wild type); higher = fitter; tRNA-Arg(CCU), competitive growth, 37 C, YPD
Procedure, shortened: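 Amplicons of the tRNA-Arg(CCU) gene were sequenced, 100-nucleotide paired-end, from the start population and from each end population of a pooled yeast competition. The competition, in six parallel replicates, lasted 24 hours in YPD at 37°C. Fitness relative to wild type was calculated from changes in genotype frequencies. Genotypes had to have ≥ 100 starting reads, and estimates < 0.5 were set to 0.5.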
Work on A15C A40C A70U yielded a yeast fitness of at most 0.5. Work on A15C A40U G63A A65G G67A yielded a yeast fitness of at most 0.5. Variant A14U C34G A37C C62U has a yeast fitness of at most 0.5. Variant A14U C61U has a yeast fitness of 0.591. Variant A14U U35A A43C has a yeast fitness of at most 0.5. Work on A14U C24U G48C yielded a yeast fitness of at most 0.5. A15C C22G C33U U59G C62G showed a yeast fitness of 0.981. With A15C A40G the yeast fitness was 0.729. In the case of A15C A40C, the yeast fitness is reported as 0.609. In the case of A14U G17A U59C C61U, the yeast fitness is reported as 0.653. A14U C29A C49A gave a yeast fitness of at most 0.5. A14U C27U C55G G68C gave a yeast fitness of at most 0.5. A14U C34G A37C showed a yeast fitness of at most 0.5. Variant A15C A20C G41C has a yeast fitness of at most 0.5. For A14U C27U, the yeast fitness was 0.594. Work on A14U C27A yielded a yeast fitness of 0.76. A14U U32C A37G C49U gave a yeast fitness of at most 0.5. Work on A15C A43G C46A yielded a yeast fitness of 0.526. Work on A14U C55A C62U C66U yielded a yeast fitness of 0.553. Work on A14U U16A C27G A40U C49G A65U yielded a yeast fitness of at most 0.5. A14U C30U A42C showed a yeast fitness of at most 0.5. For A14U C30U A42G, the yeast fitness was at most 0.5. Work on A15C A37G yielded a yeast fitness of 0.614. In the case of A15C A37C, the yeast fitness is reported as 0.639. With A14U C30A G41A G56C the yeast fitness was at most 0.5. A14U A43U A45G G68A showed a yeast fitness of at most 0.5. Work on A15C C22G U32C G41A yielded a yeast fitness of at most 0.5. A14U G23A C29G C46A C55G G67A gave a yeast fitness of at most 0.5. A15C A20G showed a yeast fitness of 0.78. Variant A15C A20U has a yeast fitness of 0.63. For A14U C31A, the yeast fitness was 0.544. Work on A14U C49U C55U yielded a yeast fitness of at most 0.5. Work on A15C A57U C62G yielded a yeast fitness of at most 0.5. Variant A14U C27G G52A G63C has a yeast fitness of at most 0.5. A14U C22A A43G G68C gave a yeast fitness of at most 0.5. In the case of A15C A36U U64A, the yeast fitness is reported as at most 0.5. A14U A69G gave a yeast fitness of 0.608. Work on A14U A69C yielded a yeast fitness of 0.635. Work on A14U C66U yielded a yeast fitness of 0.756. A14U C66A showed a yeast fitness of 0.508. Work on A14U C24G G41A G44A C61U yielded a yeast fitness of at most 0.5. A14U C34U G39C gave a yeast fitness of 0.56. Variant A14U G52A G56A has a yeast fitness of at most 0.5. Variant A15C A37C G41C C66A has a yeast fitness of 0.589. A14U G23U U59A gave a yeast fitness of at most 0.5. With A14U A45U A69C the yeast fitness was 0.539. Work on A15C A21U C34A yielded a yeast fitness of at most 0.5. A14U C30G G51C gave a yeast fitness of at most 0.5. A14U G17A G23A G63A gave a yeast fitness of at most 0.5. Work on A14U C31U C34A U64A yielded a yeast fitness of at most 0.5. Work on A14U C24G G41A G44A U53A C66U G68C yielded a yeast fitness of at most 0.5. For A14U U47G A65U, the yeast fitness was at most 0.5. In the case of A15C C22G A43C G50A U59C, the yeast fitness is reported as at most 0.5. Variant A15C A20U C30A C31G has a yeast fitness of at most 0.5. In the case of A15C A42C G48A G50C, the yeast fitness is reported as 0.587. A15C A21C G38C G63C A70U gave a yeast fitness of 0.513. For A14U U26C A42U C60G, the yeast fitness was at most 0.5. A14U U53A A65U gave a yeast fitness of at most 0.5. Work on A15C C24A C46A A57C A69U yielded a yeast fitness of at most 0.5. In the case of A15C A21U A70G, the yeast fitness is reported as at most 0.5. Work on A14U C30U A42G C66G yielded a yeast fitness of at most 0.5. A14U C24G U26C U28C A45U C49A gave a yeast fitness of at most 0.5. A14U C27U C29G C31U showed a yeast fitness of at most 0.5. In the case of A14U C33U, the yeast fitness is reported as at most 0.5. A14U C33A showed a yeast fitness of 0.629. With A14U C33G the yeast fitness was at most 0.5. Work on A14U C22U A36U yielded a yeast fitness of 0.571. Variant A14U G17A C22U G63C has a yeast fitness of at most 0.5. A14U C30A C55A C62A showed a yeast fitness of 0.578. A14U C24G A57C A65G showed a yeast fitness of at most 0.5. In the case of A15C A42C, the yeast fitness is reported as 0.646. A14U C34G A43U C46A C62U A69C gave a yeast fitness of at most 0.5. A15C C24G A45G gave a yeast fitness of at most 0.5. With A14U G23A C29G C46A C55G A57U C62U the yeast fitness was at most 0.5. In the case of A14U A45U, the yeast fitness is reported as 0.572. A14U A45C showed a yeast fitness of 0.653. A14U A70C showed a yeast fitness of 0.596. In the case of A15C A20G C29G, the yeast fitness is reported as at most 0.5. A15C A43G gave a yeast fitness of 0.689. In the case of A15C A43U, the yeast fitness is reported as 0.653. A14U C22U G25A C55G C60U showed a yeast fitness of at most 0.5. For A15C C22G A43C G50A, the yeast fitness was 0.556. With A14U U28C A70C the yeast fitness was at most 0.5. Variant A15C A21G G23A C27U has a yeast fitness of at most 0.5. Variant A14U C27U C33U G51A G67A has a yeast fitness of at most 0.5. With A15C A45U C66A the yeast fitness was at most 0.5. Variant A14U U26G G39C A70U has a yeast fitness of at most 0.5. In the case of A14U C22U A40U G44C, the yeast fitness is reported as at most 0.5. Work on A14U U47A C61A yielded a yeast fitness of at most 0.5. A14U G17A G23A showed a yeast fitness of at most 0.5. A14U C62U showed a yeast fitness of 0.616. A14U G44C showed a yeast fitness of 0.673. Variant A14U G44A has a yeast fitness of 0.582. A14U U16A U26G C29G gave a yeast fitness of at most 0.5. With A15C A21U the yeast fitness was 0.546. A15C C22A C31A G38C showed a yeast fitness of at most 0.5. A14U C31A C60A gave a yeast fitness of 0.514. A14U U26A A45U U53C gave a yeast fitness of 0.597. With A15C A20C G39C the yeast fitness was at most 0.5. A14U U35G gave a yeast fitness of at most 0.5. Variant A14U U35C has a yeast fitness of 0.601. Variant A14U G50C A57G has a yeast fitness of at most 0.5. A14U C34U A40U G50C showed a yeast fitness of at most 0.5. Work on A14U C22A A57C yielded a yeast fitness of at most 0.5. With A14U C29G C55G A69G A70G the yeast fitness was at most 0.5. A14U C33A A69G gave a yeast fitness of 0.742. Variant A14U C29U A37U G41A has a yeast fitness of at most 0.5. For A14U A57C, the yeast fitness was at most 0.5. A14U A57U showed a yeast fitness of at most 0.5. Variant A14U G18C G39C C49G has a yeast fitness of at most 0.5. With A14U G48C C66A the yeast fitness was at most 0.5. With A14U G52A the yeast fitness was at most 0.5. Work on A14U G52U yielded a yeast fitness of 0.592. Work on A15C A20C C29A A57G yielded a yeast fitness of 0.561. A14U G18A U35A C46G A69U showed a yeast fitness of 0.591. A15C A21C A36U U47C G63A G68A gave a yeast fitness of at most 0.5. For A14U U16A C22U C24A, the yeast fitness was at most 0.5. A14U C34G A43C C62A A70U gave a yeast fitness of at most 0.5. Variant A14U G23A A36G has a yeast fitness of at most 0.5. For A15C C24A U59C C62U, the yeast fitness was at most 0.5. Work on A14U G38A yielded a yeast fitness of 0.573. For A14U C29G G67A, the yeast fitness was 0.542. Variant A14U C27G C66U has a yeast fitness of at most 0.5. Work on A14U U26G C55G yielded a yeast fitness of at most 0.5. With A14U C27G A36G C46A U59A the yeast fitness was 0.52. Variant A14U U28C C49U G50A C61G A69C has a yeast fitness of 0.621. Variant A14U C30U U53A has a yeast fitness of at most 0.5. Work on A14U C24U C33A G44C U47C C60G yielded a yeast fitness of at most 0.5. A14U U26G showed a yeast fitness of 0.675. In the case of A14U U26C, the yeast fitness is reported as 0.698. Work on A15C A20G A21G A57U yielded a yeast fitness of at most 0.5. For A14U C22A A43G C49U, the yeast fitness was at most 0.5. Variant A15C A37C A42U has a yeast fitness of at most 0.5. In the case of A14U G17U C24A C30G, the yeast fitness is reported as at most 0.5. A14U C30G C62G gave a yeast fitness of 0.573. With A15C A70U the yeast fitness was 0.872. For A15C A70G, the yeast fitness was 0.795. A15C A20G C62U U64G showed a yeast fitness of at most 0.5. Work on A14U C30U C31A G63C yielded a yeast fitness of at most 0.5. A15C A65U G67U showed a yeast fitness of at most 0.5. Variant A14U C30U C46U G52C A69U has a yeast fitness of at most 0.5. For A14U C24G A42C, the yeast fitness was 0.531. With A14U G52C C66U the yeast fitness was at most 0.5. Variant A14U U53G C61U A70G has a yeast fitness of at most 0.5. Work on A14U G17A G23A G68C yielded a yeast fitness of at most 0.5. With A14U G18A A40G C62A the yeast fitness was at most 0.5. With A14U G18C U35G C49A G68A the yeast fitness was 0.59. In the case of A14U U26C A42U C49U, the yeast fitness is reported as 0.536. In the case of A14U C30U U32C U64G, the yeast fitness is reported as at most 0.5. A14U G68C A69C gave a yeast fitness of at most 0.5. A14U G48U showed a yeast fitness of 0.567. A14U G48A showed a yeast fitness of 0.931. Variant A15C A45C G48A has a yeast fitness of 0.638. A15C A36U G58A G67A showed a yeast fitness of at most 0.5. Work on A14U C22G A43U A57C G63C C66U yielded a yeast fitness of at most 0.5. In the case of A14U C55U, the yeast fitness is reported as at most 0.5. Variant A14U U26C A42U has a yeast fitness of 0.676. A15C A21G C22U C49U showed a yeast fitness of at most 0.5. For A15C A37G A57C A69C, the yeast fitness was 0.794. For A15C A21U C24A C33A C61U, the yeast fitness was at most 0.5. A14U C22U A40U G44C A57C showed a yeast fitness of 0.635. For A14U C29G G51A C66G, the yeast fitness was at most 0.5. A15C A21C A36U U47C G63A gave a yeast fitness of 0.578. Work on A15C A21G C27G yielded a yeast fitness of at most 0.5. In the case of A14U U26C C49A, the yeast fitness is reported as at most 0.5. With A14U C27G C34A C61U C66G A69U the yeast fitness was at most 0.5. Work on A14U U28A yielded a yeast fitness of 0.579.
